Structures are written as SMILES. *1 amine or outer side, *2 acyl side, *3 side chain or, on linkers, in order; H or OH if unused. Where a SMILES comes first, the peptide text is derived from it. Bridges are numbered along the chain shown (N, C = ends). [ ]: non-standard residue; d: D form. The star is where a group is joined. Staurosporine = CO[C@@H]1[C@H](N(C)*)C[C@H]2O[C@]1(C)n1c3ccccc3c3c4c(c5c6ccccc6n2c5c31)C(=O)NC4; Suc = O=C(CCC(=O)[*:2])[*:1]; Dap = NC[C@H](N)C(=O)O; βAla = NCCC(=O)O

Assay [1] concerns the target Epidermal growth factor receptor (Homo sapiens) (UniProt P00533). Kind of assay: Binding affinity to human EGFR at 500 nM by cell-based competition binding assay relative to control in presence of DTT. In a few lines:
(§1)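 Commercial (Ambit) competitive kinase-binding panel of 90 kinases measured the binding profile. Run under reducing conditions of 7.5 mM DTT. Binding is expressed relative to control.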

Assay [2] concerns the target T1, 3-phosphoinositide-dependent protein kinase 1 (Homo sapiens) (UniProt O15530).
T1 sequence (whole entry): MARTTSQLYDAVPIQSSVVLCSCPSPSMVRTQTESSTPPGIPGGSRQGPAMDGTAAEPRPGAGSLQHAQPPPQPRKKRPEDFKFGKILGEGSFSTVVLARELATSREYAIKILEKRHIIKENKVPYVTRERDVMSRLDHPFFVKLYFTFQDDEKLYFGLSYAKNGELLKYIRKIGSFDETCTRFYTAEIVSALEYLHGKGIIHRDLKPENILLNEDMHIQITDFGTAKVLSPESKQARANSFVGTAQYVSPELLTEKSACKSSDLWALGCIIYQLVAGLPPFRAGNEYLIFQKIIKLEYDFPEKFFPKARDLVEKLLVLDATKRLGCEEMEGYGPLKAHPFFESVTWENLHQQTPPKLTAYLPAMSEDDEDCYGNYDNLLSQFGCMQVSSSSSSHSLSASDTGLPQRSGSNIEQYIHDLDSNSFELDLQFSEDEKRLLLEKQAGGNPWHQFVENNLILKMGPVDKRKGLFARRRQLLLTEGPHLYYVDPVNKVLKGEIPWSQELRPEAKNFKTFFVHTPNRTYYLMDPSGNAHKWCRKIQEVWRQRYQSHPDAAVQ
The experiment in a line: Binding affinity to human PDPK1 at 500 nM by cell-based competition binding assay relative to control in presence of DTT.

Assay [3] addresses RAF proto-oncogene serine/threonine-protein kinase (Homo sapiens) (UniProt P04049). The experiment in a line: Binding affinity to human RAF1 at 500 nM by cell-based competition binding assay relative to control in presence of DTT.
Assay [4] has as its target Cyclin-dependent kinase 3 (Homo sapiens) (UniProt Q00526). Kind of assay: Binding affinity to human CDK3 at 500 nM by cell-based competition binding assay relative to control in presence of DTT. In short, it runs like this:
(§2)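 Kinase binding profiling ran on a commercial (Ambit) competitive binding screen against a panel of 90 kinases. The screen used reducing conditions with 7.5 mM DTT. To withstand the DTT, the bivalent ligand was tested as its amide isostere, with the disulfide replaced. A staurosporine derivative carrying a 3 β-alanine linker was run as the reference compound.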

Assay [5] deals with Receptor tyrosine-protein kinase erbB-4 (Homo sapiens) (UniProt Q15303). Kind of assay: Binding affinity to human ERBB4 at 200 nM by cell-based competition binding assay relative to control in presence of DTT. In a few lines: as §1
Chain of Receptor tyrosine-protein kinase erbB-4 (Homo sapiens) (Q15303 whole entry): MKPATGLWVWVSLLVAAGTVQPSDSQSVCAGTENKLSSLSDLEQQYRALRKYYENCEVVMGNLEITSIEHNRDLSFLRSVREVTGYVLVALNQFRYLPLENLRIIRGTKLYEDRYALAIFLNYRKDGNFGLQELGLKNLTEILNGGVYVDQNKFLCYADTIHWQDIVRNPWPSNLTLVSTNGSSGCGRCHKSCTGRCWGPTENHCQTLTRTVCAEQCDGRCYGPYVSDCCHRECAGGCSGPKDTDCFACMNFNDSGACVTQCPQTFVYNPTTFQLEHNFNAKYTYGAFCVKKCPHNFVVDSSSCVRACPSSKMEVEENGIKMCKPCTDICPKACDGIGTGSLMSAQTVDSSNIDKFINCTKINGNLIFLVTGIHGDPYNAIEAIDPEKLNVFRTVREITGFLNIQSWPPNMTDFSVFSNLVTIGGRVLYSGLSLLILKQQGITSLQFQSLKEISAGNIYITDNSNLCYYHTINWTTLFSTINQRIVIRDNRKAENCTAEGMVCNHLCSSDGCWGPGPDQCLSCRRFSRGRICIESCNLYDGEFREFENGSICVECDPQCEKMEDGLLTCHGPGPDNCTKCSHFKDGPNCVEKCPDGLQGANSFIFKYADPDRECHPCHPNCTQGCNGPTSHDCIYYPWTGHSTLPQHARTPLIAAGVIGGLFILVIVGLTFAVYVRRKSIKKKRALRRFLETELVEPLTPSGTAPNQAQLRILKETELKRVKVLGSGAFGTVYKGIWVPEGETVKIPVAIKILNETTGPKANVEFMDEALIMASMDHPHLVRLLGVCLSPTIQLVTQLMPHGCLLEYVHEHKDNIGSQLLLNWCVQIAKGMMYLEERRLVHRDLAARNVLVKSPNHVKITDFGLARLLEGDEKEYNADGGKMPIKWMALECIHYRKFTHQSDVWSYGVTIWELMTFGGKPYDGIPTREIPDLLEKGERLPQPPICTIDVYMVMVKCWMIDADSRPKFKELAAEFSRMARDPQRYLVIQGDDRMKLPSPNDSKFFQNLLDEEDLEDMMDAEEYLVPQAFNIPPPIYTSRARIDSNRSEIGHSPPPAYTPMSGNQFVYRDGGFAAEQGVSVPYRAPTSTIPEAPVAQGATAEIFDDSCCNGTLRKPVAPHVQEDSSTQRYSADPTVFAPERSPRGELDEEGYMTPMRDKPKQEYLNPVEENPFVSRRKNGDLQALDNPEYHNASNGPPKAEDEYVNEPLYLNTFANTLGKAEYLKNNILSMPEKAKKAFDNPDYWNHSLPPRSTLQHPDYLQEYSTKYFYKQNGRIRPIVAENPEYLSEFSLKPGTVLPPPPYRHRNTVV
Assay [6] deals with Mitogen-activated protein kinase 10 (Homo sapiens) (UniProt P53779). Kind of assay: Binding affinity to human JNK3 at 200 nM by cell-based competition binding assay relative to control in presence of DTT. In short, it runs like this:
(§3)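 Competition binding screen (Ambit) across a panel of 90 kinases, scoring test ligand displacement of each kinase's binding relative to control. The screen ran under reducing conditions with 7.5 mM DTT.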

The target in assay [7] is Aurora kinase B (Homo sapiens) (UniProt Q96GD4). Kind of assay: Binding affinity to human aurora kinase B at 200 nM by cell-based competition binding assay relative to control in presence of DTT.
Chain of Aurora kinase B (Homo sapiens) (Q96GD4 whole entry): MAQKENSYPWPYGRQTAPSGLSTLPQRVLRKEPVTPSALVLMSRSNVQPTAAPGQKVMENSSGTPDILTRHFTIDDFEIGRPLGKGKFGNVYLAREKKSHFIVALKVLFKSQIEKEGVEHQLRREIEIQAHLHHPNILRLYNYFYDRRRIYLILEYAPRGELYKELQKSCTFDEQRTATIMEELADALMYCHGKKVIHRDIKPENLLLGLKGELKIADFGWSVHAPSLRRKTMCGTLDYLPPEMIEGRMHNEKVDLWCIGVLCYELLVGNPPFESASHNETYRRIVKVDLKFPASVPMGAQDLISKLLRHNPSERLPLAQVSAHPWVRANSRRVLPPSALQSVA
The target of assay [8] is Cyclin-dependent kinase 2 (Homo sapiens) (UniProt P24941). Kind of assay: Binding affinity to human CDK2 at 200 nM by cell-based competition binding assay relative to control in presence of DTT. In a few lines: as §2
The target of assay [9] is T2, NUAK family SNF1-like kinase 2 (Homo sapiens) (UniProt Q9H093).
T2 sequence (whole entry): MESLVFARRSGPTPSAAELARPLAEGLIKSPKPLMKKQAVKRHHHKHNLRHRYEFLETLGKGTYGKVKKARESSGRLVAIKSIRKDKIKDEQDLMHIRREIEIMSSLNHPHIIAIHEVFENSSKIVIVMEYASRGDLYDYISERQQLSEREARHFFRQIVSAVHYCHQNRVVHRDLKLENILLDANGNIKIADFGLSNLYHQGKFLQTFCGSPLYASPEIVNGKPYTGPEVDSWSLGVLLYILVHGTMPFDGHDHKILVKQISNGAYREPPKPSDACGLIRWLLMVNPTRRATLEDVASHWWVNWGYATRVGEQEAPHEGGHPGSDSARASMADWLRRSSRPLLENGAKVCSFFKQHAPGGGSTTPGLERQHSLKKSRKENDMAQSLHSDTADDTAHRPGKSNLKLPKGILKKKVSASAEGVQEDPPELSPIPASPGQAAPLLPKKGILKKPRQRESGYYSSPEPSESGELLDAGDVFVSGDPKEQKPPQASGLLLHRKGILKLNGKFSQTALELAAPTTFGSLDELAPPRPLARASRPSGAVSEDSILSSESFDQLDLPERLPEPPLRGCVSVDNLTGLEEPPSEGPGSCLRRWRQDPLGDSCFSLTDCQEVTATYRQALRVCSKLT
The experiment in a line: Binding affinity to human SNARK at 50 nM by cell-based competition binding assay relative to control in presence of DTT.

Assay [10] addresses Proto-oncogene tyrosine-protein kinase Src (Homo sapiens) (UniProt P12931). The experiment in a line: Binding affinity to human SRC at 50 nM by cell-based competition binding assay relative to control in presence of DTT.
For assay [11], the target named is T3, Tyrosine-protein kinase ZAP-70 (Homo sapiens) (UniProt P43403).
T3 sequence (whole entry): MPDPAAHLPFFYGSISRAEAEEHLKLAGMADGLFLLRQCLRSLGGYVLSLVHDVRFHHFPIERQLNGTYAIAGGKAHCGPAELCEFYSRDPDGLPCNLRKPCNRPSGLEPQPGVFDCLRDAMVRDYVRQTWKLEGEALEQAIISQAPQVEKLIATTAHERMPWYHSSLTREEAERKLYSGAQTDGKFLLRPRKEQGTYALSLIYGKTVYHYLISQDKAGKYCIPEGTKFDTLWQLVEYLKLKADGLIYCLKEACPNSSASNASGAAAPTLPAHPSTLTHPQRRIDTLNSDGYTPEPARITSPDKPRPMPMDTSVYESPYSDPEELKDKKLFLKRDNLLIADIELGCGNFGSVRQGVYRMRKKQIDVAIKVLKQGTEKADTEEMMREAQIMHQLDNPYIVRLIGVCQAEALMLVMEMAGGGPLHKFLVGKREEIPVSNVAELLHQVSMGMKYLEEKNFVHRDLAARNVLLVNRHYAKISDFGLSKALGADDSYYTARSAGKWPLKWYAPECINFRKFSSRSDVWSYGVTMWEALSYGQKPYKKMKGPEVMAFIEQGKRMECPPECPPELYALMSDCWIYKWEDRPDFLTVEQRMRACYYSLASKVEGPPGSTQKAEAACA
The experiment in a line: Binding affinity to human ZAP70 at 50 nM by cell-based competition binding assay relative to control in presence of DTT.

Assay [12] concerns the target Mitogen-activated protein kinase 8 (Homo sapiens) (UniProt P45983). Kind of assay: Binding affinity to human JNK1 at 50 nM by cell-based competition binding assay relative to control in presence of DTT. In short, it runs like this:
as §3

Chain of RAF proto-oncogene serine/threonine-protein kinase (Homo sapiens) (P04049 whole entry): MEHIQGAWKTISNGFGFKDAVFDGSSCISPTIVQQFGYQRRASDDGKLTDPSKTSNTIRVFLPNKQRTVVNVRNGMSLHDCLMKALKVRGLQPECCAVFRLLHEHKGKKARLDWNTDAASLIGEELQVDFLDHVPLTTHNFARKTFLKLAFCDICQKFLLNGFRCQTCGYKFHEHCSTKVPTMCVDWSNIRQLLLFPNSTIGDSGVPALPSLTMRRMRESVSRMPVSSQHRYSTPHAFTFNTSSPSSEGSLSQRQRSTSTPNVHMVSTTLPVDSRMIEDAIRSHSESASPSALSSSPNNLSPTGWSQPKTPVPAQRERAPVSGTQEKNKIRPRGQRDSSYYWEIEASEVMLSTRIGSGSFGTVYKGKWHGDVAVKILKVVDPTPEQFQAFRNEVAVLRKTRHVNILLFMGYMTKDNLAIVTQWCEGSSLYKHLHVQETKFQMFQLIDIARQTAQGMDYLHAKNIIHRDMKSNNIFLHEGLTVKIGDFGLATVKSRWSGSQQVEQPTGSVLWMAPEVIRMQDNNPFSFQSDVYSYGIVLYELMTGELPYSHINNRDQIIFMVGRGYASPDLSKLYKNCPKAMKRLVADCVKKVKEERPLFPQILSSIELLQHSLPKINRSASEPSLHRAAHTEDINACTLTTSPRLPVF
Chain of Cyclin-dependent kinase 3 (Homo sapiens) (Q00526 whole entry, looked up): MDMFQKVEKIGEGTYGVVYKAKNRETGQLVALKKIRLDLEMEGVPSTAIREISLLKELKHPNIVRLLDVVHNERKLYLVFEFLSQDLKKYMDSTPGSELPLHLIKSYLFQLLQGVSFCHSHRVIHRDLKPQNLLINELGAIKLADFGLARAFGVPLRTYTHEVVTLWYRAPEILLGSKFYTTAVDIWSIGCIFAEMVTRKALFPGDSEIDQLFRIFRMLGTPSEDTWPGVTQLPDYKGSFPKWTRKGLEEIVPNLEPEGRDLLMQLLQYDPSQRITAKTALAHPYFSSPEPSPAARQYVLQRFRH
Chain of Mitogen-activated protein kinase 10 (Homo sapiens) (P53779 whole entry): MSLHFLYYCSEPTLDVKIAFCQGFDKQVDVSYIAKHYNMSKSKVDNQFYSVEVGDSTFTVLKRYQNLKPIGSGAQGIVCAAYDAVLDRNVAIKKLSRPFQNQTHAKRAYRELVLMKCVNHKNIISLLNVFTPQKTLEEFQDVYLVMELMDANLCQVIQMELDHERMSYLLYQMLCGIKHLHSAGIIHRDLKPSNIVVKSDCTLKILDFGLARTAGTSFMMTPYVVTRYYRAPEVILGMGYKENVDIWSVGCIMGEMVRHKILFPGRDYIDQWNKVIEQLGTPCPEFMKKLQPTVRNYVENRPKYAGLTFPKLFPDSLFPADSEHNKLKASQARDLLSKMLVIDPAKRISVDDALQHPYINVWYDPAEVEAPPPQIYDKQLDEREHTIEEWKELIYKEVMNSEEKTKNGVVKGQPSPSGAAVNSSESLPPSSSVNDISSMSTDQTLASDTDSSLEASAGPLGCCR
Chain of Mitogen-activated protein kinase 8 (Homo sapiens) (P45983 whole entry): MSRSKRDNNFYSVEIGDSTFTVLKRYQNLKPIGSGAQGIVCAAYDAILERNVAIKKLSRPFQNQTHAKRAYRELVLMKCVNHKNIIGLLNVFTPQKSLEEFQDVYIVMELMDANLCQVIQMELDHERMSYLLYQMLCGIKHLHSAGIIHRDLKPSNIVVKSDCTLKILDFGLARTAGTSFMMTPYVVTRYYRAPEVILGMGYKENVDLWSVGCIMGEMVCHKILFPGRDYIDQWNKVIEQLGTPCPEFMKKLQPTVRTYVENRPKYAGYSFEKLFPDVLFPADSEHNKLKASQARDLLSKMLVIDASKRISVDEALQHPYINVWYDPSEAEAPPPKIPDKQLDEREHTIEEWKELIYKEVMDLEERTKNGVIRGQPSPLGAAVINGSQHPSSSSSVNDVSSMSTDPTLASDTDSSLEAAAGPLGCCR
Chain of Proto-oncogene tyrosine-protein kinase Src (Homo sapiens) (P12931 2-536 limits assumed): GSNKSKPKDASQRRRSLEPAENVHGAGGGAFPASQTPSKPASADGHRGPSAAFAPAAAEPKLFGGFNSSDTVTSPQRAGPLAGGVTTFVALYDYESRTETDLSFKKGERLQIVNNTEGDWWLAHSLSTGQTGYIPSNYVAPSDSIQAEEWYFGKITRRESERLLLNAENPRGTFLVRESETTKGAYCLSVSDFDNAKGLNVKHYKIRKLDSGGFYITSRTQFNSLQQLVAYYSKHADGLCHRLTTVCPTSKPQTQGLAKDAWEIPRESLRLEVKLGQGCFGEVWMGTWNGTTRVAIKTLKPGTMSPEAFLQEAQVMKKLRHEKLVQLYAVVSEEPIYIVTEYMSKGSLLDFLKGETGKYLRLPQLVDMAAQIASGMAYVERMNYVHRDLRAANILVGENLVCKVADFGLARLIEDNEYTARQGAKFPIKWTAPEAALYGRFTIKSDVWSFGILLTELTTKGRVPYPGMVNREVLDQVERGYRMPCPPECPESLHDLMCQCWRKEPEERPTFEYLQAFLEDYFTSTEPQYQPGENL

Take `CO[C@@H]1[C@H](N(C)C(=O)CCC(=O)NCCC(=O)NCCC(=O)NCCC(N)=O)C[C@H]2O[C@]1(C)n1c3ccccc3c3c4c(c5c6ccccc6n2c5c31)C(=O)NC4`: the Activity in assay [1] came out at 54%; in assay [2] it was 18%; in assay [3], 73%; in assay [4], 87%.

`CO[C@@H]1[C@H](N(C)C(=O)CCC(=O)NCCC(=O)NCCC(=O)NCCC(=O)NCCC(=O)NCCC(=O)NCCC(=O)NCCC(=O)N[C@H]2CSSC[C@@H](C(=O)NCC(N)=O)NC(=O)CNC(=O)[C@H](Cc3ccccc3)NC(=O)[C@H](C(C)C)NC(=O)[C@H](CCCNC(=N)N)NC(=O)[C@H](Cc3ccccc3)NC(=O)[C@H](C(C)C)NC2=O)C[C@H]2O[C@]1(C)n1c3ccccc3c3c4c(c5c6ccccc6n2c5c31)C(=O)NC4` ({Staurosporine-Suc-βAla-βAla-βAla-βAla-βAla-βAla-βAla}-CVFRVFGCG-NH2; disulfide 1-8): the Activity in [5] stood at 100%; in assay [6] it was 65%; in assay [7], 5.8%; in assay [8] it was 100%.

With `CO[C@@H]1[C@H](N(C)C(=O)CCC(=O)NCCC(=O)NCCC(=O)NCCC(=O)NCCC(=O)NCCC(=O)NCCC(=O)NCCC(=O)N[C@H]2CNC(=O)C[C@@H](C(N)=O)NC(=O)CNC(=O)[C@H](Cc3ccccc3)NC(=O)[C@H](C(C)C)NC(=O)[C@H](CCCNC(=N)N)NC(=O)[C@H](Cc3ccccc3)NC(=O)[C@H](C(C)C)NC2=O)C[C@H]2O[C@]1(C)n1c3ccccc3c3c4c(c5c6ccccc6n2c5c31)C(=O)NC4` ({Staurosporine-Suc-βAla-βAla-βAla-βAla-βAla-βAla-βAla}-[Dap]VFRVFGD-NH2; lactam 1-8), the Activity in [9] amounted to 1.8%; in assay [10], 100%; in assay [11], 57%; in assay [12], 100%.

(Values after ChEMBL document CHEMBL1152541, “Staurosporine tethered peptide ligands that target cAMP-dependent protein kinase (PKA): optimization and selectivity profiling” (Bioorg Med Chem, 2009).)
